Data taken from PubChem BioAssay AID540281 (Sanford-Burnham Center for Chemical Genomics, 2011).
Out of some 2,500 compounds screened, about 1,500 (60%) were called active. So high a share suggests a set chosen from earlier hits. A selection follows. Unmarked numbers belong to inactive results.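 The calls were made as follows: active = inhibition of at least 30% at 20 µM; inactive = the rest.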 Non-standard residues stand in square brackets, D forms with d. Residues, ends and D or L forms follow the SMILES beside them. ξ: configuration not given here. ξM = CSCCC(N)C(=O)O

Target: Carboxy-terminal domain RNA polymerase II polypeptide A small phosphatase 1 (Homo sapiens) (UniProt Q9GZU7)
Assay: SCP1 dephosphorylation blockade at one dose – biochemical, colorimetric, single concentration, confirmation (AID 540281);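 also: plate controls were DMSO with enzyme for no effect and buffer wells lacking enzyme for full effect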
Settings: recombinant SCP-1 catalytic domain, phosphate release, malachite green absorbance; at 20 µM; hits give high values
Procedure, shortened: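 Assay system: SCP-1 enzyme, residues 76-261 / Medium: Tris acetate buffer pH 5.5 with 10 mM MgCl2 and Tween-20 / Also added: Phospho-17-mer peptide substrate / Compound: one dose, 20 µM final, 1.0% DMSO / Timing: 45 min phosphatase reaction at RT / Technique: Phosphate-release colorimetry, 630 nm absorbance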

Sequence of Carboxy-terminal domain RNA polymerase II polypeptide A small phosphatase 1 (Homo sapiens) (Q9GZU7 76-261 limits assumed): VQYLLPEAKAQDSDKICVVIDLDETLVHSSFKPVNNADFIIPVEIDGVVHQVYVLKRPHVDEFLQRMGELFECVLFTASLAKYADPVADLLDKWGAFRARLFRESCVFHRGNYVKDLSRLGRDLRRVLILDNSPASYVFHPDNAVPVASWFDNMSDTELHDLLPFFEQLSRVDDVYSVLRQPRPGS

Q: How did the inhibition turn out when `N/C(=N\OC(=O)N1c2ccccc2Sc2ccccc21)c1ccc(Br)cc1` was run?
A: The inhibition was 46.1% (active).

Q: With `CCCCCN1CC(O)=C(c2nc(-c3ccc(Cl)cc3)cs2)C1=N` as the compound, how does the inhibition read?
A: Its inhibition is 71.5% (active).

Q: Which inhibition does the source give for `Cc1cc(/C=C2\SC(=O)N(C)C2=O)c(C)n1-c1cccc(C(=O)O)c1` here?
A: The inhibition was 38.7% (active).

Q: With `O=C(CCC(=O)N/N=C/c1ccc(Br)o1)N/N=C/c1ccc(Br)o1` as the compound, how does the inhibition read?
A: Its inhibition is 40.3% (active).

Q: Which inhibition does the source give for `C[C@H](CO)N1C[C@H](C)[C@@H](CN(C)C(=O)NC2CCCCC2)Oc2ccc(NC(=O)c3ccncc3)cc2C1=O` here?
A: Its inhibition is 6.94%.

Q: Which inhibition does the source give for `CSc1ccc(/C=N/NC(=O)c2cccc(Cl)c2)cc1` here?
A: The inhibition was 59.9% (active).

Q: Which inhibition does the source give for `Cc1ccc(SCC(=O)NC(=O)NCc2ccco2)c(C)c1` here?
A: Its inhibition is 73.6% (active).

Q: `O=C(CCS(=O)(=O)c1ccc(Br)cc1)NCCc1ccc(Cl)cc1` was tested. Which inhibition did it give?
A: Its inhibition is 55.6% (active).

Q: How did the inhibition turn out when `Cc1c([N+](=O)[O-])c(N)nn1C` was run?
A: The inhibition was 3.58%.

Q: With `COc1ccc(/C=C/C(=O)OCC(=O)NC2CCCCCC2)cc1OC` as the compound, how does the inhibition read?
A: The inhibition was 45.2% (active).

Q: How did the inhibition turn out when `C=CC1C(OC2OC(CO)C(O)C(O)C2O)OC=C(C(=O)OC)C1CC1CC(=O)CC(CC(=O)CCc2ccc(O)cc2)O1` (stereo not drawn) was run?
A: Its inhibition is -13.1%.

Q: `O=C(CCNC(=O)c1ccccc1)NN=Cc1ccc(Br)o1` was tested. Which inhibition did it give?
A: The inhibition was 45% (active).

Q: Which inhibition does the source give for `Cc1ccc(CN2CCN(c3ccccc3Cl)CC2)o1` here?
A: The inhibition was -20%.

Q: How did the inhibition turn out when `CC1=NN(C(=O)CCc2ccccc2O)C(O)(C(F)(F)F)C1` (stereo not drawn) was run?
A: Its inhibition is -13.9%.

Q: With `O=C(Cn1nnc(-c2ccc3c(c2)OCO3)n1)NCc1ccco1` as the compound, how does the inhibition read?
A: The inhibition was 30.9% (active).

Q: `COCCCNc1nc2ccccc2nc1NS(=O)(=O)c1ccc(F)cc1` was tested. Which inhibition did it give?
A: Its inhibition is -5.57%.

Q: Which inhibition does the source give for `Cc1ccc(NC(=O)COC(=O)C2C3CC4OC(=O)C2C4C3)cc1Cl` (stereo not drawn) here?
A: Its inhibition is -2.24%.

Q: With `C=C1c2cccc(OC)c2O[C@H](C(=O)OCC)[C@@H]1CCCCCC` as the compound, how does the inhibition read?
A: The inhibition was 88% (active).

Q: How did the inhibition turn out when `N#Cc1ccccc1CN1C(=O)S/C(=C/c2cccn2-c2cccc(C(=O)O)c2)C1=O` was run?
A: Its inhibition is 67% (active).

Q: For `O=C(Cn1cc(/C=N/NC(=O)c2cccc(C(F)(F)F)c2)c2ccccc21)Nc1ccc(F)cc1`, which inhibition is on record?
A: The inhibition was 39.4% (active).

Q: `CNS(=O)(=O)c1cccc(C(=O)OCC(=O)N2c3ccccc3NC(=O)C2(C)C)c1` was tested. Which inhibition did it give?
A: The inhibition was 48.6% (active).

Q: For `COC(=O)CNC(=O)C(CCSC)NC(C)=O` (stereo not drawn) (Ac-[ξM]-Gly-OMe), which inhibition is on record?
A: The inhibition was -12.9%.

Q: For `O=C(CN1CCN(S(=O)(=O)/C=C/c2ccccc2)CC1)NC(=O)NCc1ccco1`, which inhibition is on record?
A: The inhibition was 10.9%.

Q: `O=C(NN1C(=O)C2C3C=CC(O3)C2C1=O)c1ccccc1` (stereo not drawn) was tested. Which inhibition did it give?
A: Its inhibition is -10.8%.

Q: How did the inhibition turn out when `COc1ccc(Cc2nnc(NC(=O)Cc3cccs3)s2)cc1` was run?
A: Its inhibition is 77.3% (active).

Q: `O=c1c2cc(-c3ccccc3)sc2nc2n1N=C(c1cccs1)CS2` was tested. Which inhibition did it give?
A: The inhibition was 38.4% (active).

Q: With `ON=C1/C(=N\O)CC2(C/C1=N/O)OCCO2` as the compound, how does the inhibition read?
A: Its inhibition is 36.9% (active).

Q: For `COc1ccc(NC(=O)CN(C)C(=O)/C=C/c2cn(Cc3ccccc3)nc2-c2cccnc2)cc1`, which inhibition is on record?
A: The inhibition was 84.6% (active).
